Source: article PMC10906133 (Journal of Enzyme Inhibition and Medicinal Chemistry, 2024)

How the values were obtained:
[1] = system: iNOS, COX2, IL-6 and TNF-α protein expression; assay: Western blot of inflammatory protein expression in LPS-treated RAW264.7 cells; assay type: cell-based; details: RAW264.7, 2, 1, 0.5 µM 1 h, then LPS 500 ng/mL 24 h
How it was run: (§1)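 RAW264.7 cells (2 × 10^6/well) were cultured overnight, pretreated 1 h with test compound at 2, 1 or 0.5 µM, then stimulated with LPS 0.5 µg/mL. Lysis was in RIPA, followed by SDS-PAGE and PVDF transfer. Primary antibodies (1:1000) were applied overnight at 4 °C, then HRP secondary for 1 h, with ECL detection and β-actin reference. Three repeats; densitometry given as mean ± SD.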

[2] = system: phosphorylation of IκB and p65 (NF-κB signalling pathway); assay: Western blot of NF-κB signalling pathway in LPS-treated RAW264.7 cells; assay type: cell-based; details: RAW264.7, 2, 1, 0.5 µM 1 h, then LPS 500 ng/mL 30 min
How it was run: as §1

[3] = system: p-p38, p-ERK and p-JNK (MAPK signalling pathway); assay: Western blot of MAPKs signalling pathway in LPS-treated RAW264.7 cells; assay type: cell-based; details: RAW264.7, 2, 1, 0.5 µM 1 h, then LPS 500 ng/mL 30 min
[4] = system: DSS-induced acute colitis in mice; assay: DSS-induced acute colitis model in mice; assay type: in vivo, C57BL/6 mice; details: for MPO in colon tissue: day 7, E2 20 mg/kg, sulfasalazine 200 mg/kg, oral
How it was run: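 Male C57BL/6 mice (16–18 g; n=10 per group) received 5% (wt/vol) DSS in drinking water on days 1–7. Test compound (10 or 20 mg/kg) or sulfasalazine 200 mg/kg was given by gavage in 0.5% CMC-Na on days 1–7; control groups received vehicle. Weight, stool and DAI were scored daily. On day 8: serum ELISA (TNF-α, IL-1β, IL-6), colon length, histology, and colon MPO. Values are mean ± SEM.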

| SMILES | Expression of iNOS, COX2, IL-6 and TNF-α protein [1] | Phosphorylation of IκB and p65 proteins [2] | Expression of p-p38, p-ERK and p-JNK [3] | DSS treatment-induced shortening of colon length ([4]; 5% DSS days 1-7, oral E2 10 and 20 mg/kg) | Histopathological symptoms of colon ([4]; 5% DSS days 1-7, oral E2, vs model group) | Levels of COX-2, p-NF-κB and p-Stat3 expression in colon (Western blot) ([4]; DSS-treated mice, oral E2) | Levels of TNF-α, IL-1β and IL-6 in serum (ELISA) ([4]; DSS-treated mice, oral E2) | mRNA expression levels of TNF-α, IL-1β, IL-6, iNOS, COX-2 and TLR4 in colon tissue ([4]; DSS-treated mice, oral E2, RT-qPCR) | MPO in colon tissue [4] |
| --- | --- | --- | --- | --- | --- | --- | --- | --- | --- |
| C#CCOc1ccc(/C=C/c2cc(OC)cc(OC)c2-c2cnnn2C(=O)NCCC)cc1 [E2] | significantly inhibited | inhibited | inhibits the expression of p-p38, p-ERK, and p-JNK in a dose-dependent manner | significantly attenuated | significantly improved these symptoms | decreased | significantly decreased | alleviated | significantly reduced |
| O=C(O)c1cc(/N=N/c2ccc(S(=O)(=O)Nc3ccccn3)cc2)ccc1O [sulfasalazine, Sulfasalazine, reference compound] | – | – | – | – | – | – | – | – | significantly reduced |
